Measurements as given in ChEMBL document CHEMBL1129614, “Antitumor benzothiazoles. 3. Synthesis of 2-(4-aminophenyl)benzothiazoles and evaluation of their activities against breast cancer cell lines in vitro and in vivo” (J Med Chem, 1996).
pIC50: −log10 of the molar value.

How the values were obtained:
MCF7 [1] = experiment: In vitro inhibitory activity against mammary carcinoma MCF-7 cell lines; type: functional, cell-based; conditions: Homo sapiens
Summary of the method: (§1)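 Cells kept in RPMI 1640 with 10% FBS, penicillin and streptomycin, under 5% CO2, and subcultured twice weekly in log phase. They were seeded at 2.5-3 × 10² per well and left 4 h to adhere. Drug from 10 mM DMSO stocks was given at 1 pM–100 µM final (DMSO ≤0.25%), n = 8, for 7 days. MTT was added for 4 h, formazan dissolved in DMSO/glycine buffer, and absorbance read at 550 nm as viable cell number.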

MDA-MB-468 [2] = experiment: In vitro inhibitory activity against mammary carcinoma MDA 468 cell lines; type: functional, cell-based; conditions: Homo sapiens
Summary of the method: (§2)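 MDA 468 cells kept in RPMI 1640 with 10% FBS and antibiotics under 5% CO2. They were seeded at 2.5-3 × 10² per well and left 4 h to attach. Drug from 10 mM DMSO stocks was diluted to 1 pM–100 µM final (DMSO ≤0.25%), n = 8, and incubated 10 days. MTT was added for 4 h, formazan solubilized in DMSO/glycine buffer, and A550 read as a measure of viable cells.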

DU-145 = experiment: In vitro cytotoxicity against DU-145 human prostate cancer cell line; type: functional, cell-based; summary of the method: as §1
MDA-MB-468 [3] = experiment: In vitro cytotoxicity against MDA 468 human breast cancer cell line with ER negative EGFR positive; type: functional, cell-based; summary of the method: as §2
IGR-37 cell line = experiment: In vitro cytotoxicity against […] human melanoma cancer cell line; type: functional, cell-based
WiDr = experiment: In vitro cytotoxicity against WiDr human colon cancer cell line; type: functional, cell-based
ZR-75-1 = experiment: In vitro cytotoxicity against ZR 75 human breast cancer cell line with ER positive; type: functional, cell-based; summary of the method: as §1
MDA-MB-231 = experiment: In vitro cytotoxicity against MDA 231 human breast cancer cell line with EGFR positive erbB3 positive; type: functional, cell-based; summary of the method: as §1
HT-29 = experiment: In vitro cytotoxicity against HT-29 human colon cancer cell line; type: functional, cell-based
T-24 = experiment: In vitro cytotoxicity against T24 human bladder cancer cell line
SK-BR-3 = experiment: In vitro cytotoxicity against SKBR 3 human breast cancer cell line with ER negative; type: functional, cell-based; summary of the method: as §1
A204 = experiment: In vitro cytotoxicity against A204 human rhabdomyosarcoma cancer cell line; type: functional, cell-based
A2780 = experiment: In vitro cytotoxicity against A2780 human ovarian cancer cell line; type: functional, cell-based
MCF7 [4] = experiment: In vitro cytotoxicity against MCF-7/Adr human breast cancer cell line; type: functional, cell-based; summary of the method: as §1
PC-3 = experiment: In vitro cytotoxicity against PC-3 human prostate cancer cell line; type: functional, cell-based; summary of the method: as §1
MCF7 [5] = experiment: In vitro cytotoxicity against MCF-7 human breast cancer cell line with ER positive; type: functional, cell-based; summary of the method: as §1
T47D = experiment: In vitro cytotoxicity against T47D human breast cancer cell line with ER negative; type: functional, cell-based; summary of the method: as §1

Structure (SMILES): c1ccc2sc(-c3ccc(N4CCOCC4)cc3)nc2c1
- pIC50 (MCF7 [1]): < 5.00
- pIC50 (MDA-MB-468 [2]): < 5.00

Structure (SMILES): c1ccc2sc(-c3ccc(N4CCCCC4)cc3)nc2c1
- pIC50 (MCF7 [1]): < 5.00
- pIC50 (MDA-MB-468 [2]): < 5.00

Structure (SMILES): COc1ccc2nc(-c3ccc(N)cc3)sc2c1
- pIC50 (MCF7 [1]): > 10.00
- pIC50 (MDA-MB-468 [2]): < 5.00

Structure (SMILES): Nc1ccc(-c2nc3ccccc3s2)cc1
- pIC50 (DU-145): < 4.52
- pIC50 (MDA-MB-468 [3]): 8.80
- pIC50 (IGR-37 cell line): < 4.52
- pIC50 (MCF7 [1]): > 10.00
- pIC50 (WiDr): < 4.52
- pIC50 (ZR-75-1): 7.55
- pIC50 (MDA-MB-231): 7.77
- pIC50 (HT-29): < 4.52
- pIC50 (MDA-MB-468 [2]): > 9.00
- pIC50 (T-24): < 4.52
- pIC50 (SK-BR-3): 8.09
- pIC50 (A204): < 4.52
- pIC50 (A2780): < 4.52
- pIC50 (MCF7 [4]): < 5.00
- pIC50 (PC-3): < 4.52
- pIC50 (MCF7 [5]): 9.10
- pIC50 (T47D): < 5.00

Structure (SMILES): N#Cc1cc(-c2nc3ccccc3s2)ccc1N
- pIC50 (MCF7 [1]): > 8.00

Structure (SMILES): Nc1ccc(-c2nc3cc(O)cc(O)c3s2)cc1
- pIC50 (MCF7 [1]): < 5.00

Structure (SMILES): Nc1ccc(-c2nc3ccc(O)cc3s2)cc1
- pIC50 (MCF7 [1]): < 6.00
- pIC50 (MDA-MB-468 [2]): < 5.00

Structure (SMILES): Nc1ncc(-c2nc3ccccc3s2)cc1Br
- pIC50 (MCF7 [1]): > 8.00
- pIC50 (MDA-MB-468 [2]): > 8.00

Structure (SMILES): COc1cc(OC)c2sc(-c3ccc(N)cc3)nc2c1
- pIC50 (MCF7 [1]): < 5.00
- pIC50 (MDA-MB-468 [2]): < 5.00

Structure (SMILES): Cc1cc(-c2nc3ccccc3s2)cc(Cl)c1N
- pIC50 (MCF7 [1]): > 8.00
- pIC50 (MDA-MB-468 [2]): < 9.00

Structure (SMILES): Nc1ccc(-c2nc3cc(OCc4ccccc4)ccc3s2)c(Cl)c1
- pIC50 (MCF7 [1]): < 5.00
- pIC50 (MDA-MB-468 [2]): < 5.00

Structure (SMILES): COc1cc(OC)c2nc(-c3ccc(N)cc3)sc2c1
- pIC50 (MCF7 [1]): < 5.00

Structure (SMILES): Nc1ccc(-c2nc3ccccc3s2)cc1O
- pIC50 (MCF7 [1]): < 10.00
- pIC50 (MDA-MB-468 [2]): < 5.00

Structure (SMILES): COc1ccc2nc(-c3ccc(N)c(I)c3)sc2c1
- pIC50 (MCF7 [1]): > 10.00
- pIC50 (MDA-MB-468 [2]): > 10.00

Structure (SMILES): Nc1ccc(-c2nc3ccccc3s2)cn1
- pIC50 (MCF7 [1]): < 5.00
- pIC50 (MDA-MB-468 [2]): < 5.00

Structure (SMILES): c1ccc2sc(-c3ccc(N4CCCC4)cc3)nc2c1
- pIC50 (MCF7 [1]): > 6.00

Structure (SMILES): COc1cc2nc(-c3ccc(N)cc3)sc2cc1OC
- pIC50 (MCF7 [1]): < 5.00
- pIC50 (MDA-MB-468 [2]): < 5.00

Structure (SMILES): Nc1ccc(-c2nc3ccccc3[nH]2)cc1
- pIC50 (MCF7 [1]): < 6.00
- pIC50 (MDA-MB-468 [2]): < 5.00

Structure (SMILES): Nc1ccc(-c2nc3ccccc3o2)cc1
- pIC50 (MCF7 [1]): > 8.00
- pIC50 (MDA-MB-468 [2]): < 6.00

Structure (SMILES): Nc1ccc(-c2nc3ccccc3s2)cc1Cl
- pIC50 (MCF7 [1]): > 10.00
- pIC50 (MDA-MB-468 [2]): > 7.00

Structure (SMILES): COc1cccc2sc(-c3ccc(N)cc3Cl)nc12
- pIC50 (MCF7 [1]): < 5.00
- pIC50 (MDA-MB-468 [2]): < 5.00

Structure (SMILES): CCc1cc(-c2nc3ccccc3s2)ccc1N
- pIC50 (MCF7 [1]): > 10.00
- pIC50 (MDA-MB-468 [2]): > 10.00

Structure (SMILES): c1ccc2sc(-c3ccncc3)nc2c1
- pIC50 (MCF7 [1]): < 5.00
- pIC50 (MDA-MB-468 [2]): < 5.00
